Results as given in ChEMBL document CHEMBL4052630, “Design, synthesis and evaluation of scutellarein-O-acetamidoalkylbenzylamines as potential multifunctional agents for the treatment of Alzheimer's disease” (Eur J Med Chem, 2017).
Calls of active or inactive are those of the source. The calls are words filed in the database; no cut-off is given here.

What was measured:
[1] = Inhibition of rat serum BuChE using butyrylthiocholine iodide as substrate after 15 mins by Ellman's method; assay type: ADME
Acetylcholinesterase = Acetylcholinesterase (Electrophorus electricus, UniProt O42275); test: Inhibition of electric eel AChE using acetylthiocholine iodide as substrate after 15 mins by Ellman's method
Acetylcholinesterase, sequence (O42275 whole entry): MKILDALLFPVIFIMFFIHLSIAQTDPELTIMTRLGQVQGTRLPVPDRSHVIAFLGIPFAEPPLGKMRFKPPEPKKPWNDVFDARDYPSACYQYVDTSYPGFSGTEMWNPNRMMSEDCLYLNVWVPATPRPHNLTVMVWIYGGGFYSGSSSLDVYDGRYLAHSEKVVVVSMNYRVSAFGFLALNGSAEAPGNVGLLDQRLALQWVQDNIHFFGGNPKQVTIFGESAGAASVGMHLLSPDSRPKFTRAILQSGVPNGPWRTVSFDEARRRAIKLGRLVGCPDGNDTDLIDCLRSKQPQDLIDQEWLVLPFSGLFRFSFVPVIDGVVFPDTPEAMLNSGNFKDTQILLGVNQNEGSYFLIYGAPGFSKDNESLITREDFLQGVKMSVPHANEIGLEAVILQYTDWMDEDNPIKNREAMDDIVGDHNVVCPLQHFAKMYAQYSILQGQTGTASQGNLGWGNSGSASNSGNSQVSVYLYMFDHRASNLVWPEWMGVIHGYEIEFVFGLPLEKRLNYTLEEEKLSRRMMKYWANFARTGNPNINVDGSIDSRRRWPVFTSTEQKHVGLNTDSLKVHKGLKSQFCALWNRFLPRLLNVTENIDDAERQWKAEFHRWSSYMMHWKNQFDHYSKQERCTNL

Rattus norvegicus = species: Rattus norvegicus; test: Selectivity index, ratio of IC50 for rat serum BuChE to IC50 for rat cortex homogenate AChE
Outline: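 Modified Ellman assay. AChE from 5% rat cortex homogenate, pre-incubated 5 min with iso-OMPA (4.0 mmol/L). BuChE from 25% rat serum. Enzyme incubated with compound (<1% DMSO) and acetyl- or butyrylthiocholine iodide (1 mmol/L) in phosphate buffer pH 7.4 for 15 min at 37 °C. DTNB added, read at 405 nm. IC50 from 3 independent experiments. Index = BuChE IC50/AChE IC50.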

[2] = Antioxidant activity assessed as trolox equivalents of AAPH radical scavenging activity at 1 to 10 uM preincubated for 15 mins followed by AAPH addition measured every 60 sec for 90 mins by ORAC-FL assay; assay type: functional
Outline: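 ORAC-FL in 75 mM phosphate buffer pH 7.4. Compound at 1–10 µM with fluorescein (150 nM final), pre-incubated 15 min at 37 °C, then AAPH added (12 mM final). Fluorescence read every minute for 90 min, ex 485/em 535 nm. Curves normalised to the FL+AAPH blank. Trolox standard 1–8 µM. Duplicates, ≥3 independent assays. Results given as µM Trolox equivalent per µM compound.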

[3] = target: Acetylcholinesterase (Electrophorus electricus) (UniProt O42275); test: Mixed type inhibition of electric eel AChE at 10 to 40 nM preincubated for 15 mins followed by varying levels of acetylthiocholine substrate addition by Lineweaver-Burk plot analysis
Acetylcholinesterase (Electrophorus electricus), sequence (O42275 24-633 limits assumed): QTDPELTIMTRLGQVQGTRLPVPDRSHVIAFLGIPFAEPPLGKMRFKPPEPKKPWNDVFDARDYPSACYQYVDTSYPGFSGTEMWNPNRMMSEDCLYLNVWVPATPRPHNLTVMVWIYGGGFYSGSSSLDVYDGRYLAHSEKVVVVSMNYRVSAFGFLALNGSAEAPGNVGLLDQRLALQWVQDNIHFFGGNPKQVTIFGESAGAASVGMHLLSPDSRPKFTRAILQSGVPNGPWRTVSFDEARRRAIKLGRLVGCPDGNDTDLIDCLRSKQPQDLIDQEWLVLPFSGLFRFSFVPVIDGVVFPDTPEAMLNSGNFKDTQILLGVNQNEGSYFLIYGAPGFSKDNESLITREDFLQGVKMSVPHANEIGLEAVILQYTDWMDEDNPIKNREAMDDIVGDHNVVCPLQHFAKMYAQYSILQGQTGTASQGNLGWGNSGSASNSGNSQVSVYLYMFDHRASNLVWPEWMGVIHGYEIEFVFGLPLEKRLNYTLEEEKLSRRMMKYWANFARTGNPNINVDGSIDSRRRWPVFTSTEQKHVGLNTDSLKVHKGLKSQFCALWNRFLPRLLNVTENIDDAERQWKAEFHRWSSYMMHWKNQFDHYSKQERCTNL
Outline: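 Electric eel AChE (10 µL of 0.5 U/mL) in 0.1 M phosphate pH 8.0 with DTNB, pre-incubated 15 min at 37 °C with three inhibitor concentrations. Acetylthiocholine added at 0.1–0.4 mM and hydrolysis read at 412 nm, with an inhibitor-free control. Lineweaver-Burk plots by weighted least squares; slopes replotted against inhibitor concentration.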

[4] = Metal chelating activity assessed as mole fraction of compound required to show 1:1 stoichiometry for Cu2+-compound complex up to 37.5 uM after 30 mins by UV-vis spectrophotometric method
Outline: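 Molar-ratio titration in methanol: compound fixed at 37.5 µM final with CuCl2 at 3.75-93.75 µM final. Absorbance at 386 nm taken after numerical subtraction of CuCl2 and compound spectra, and plotted against mole fraction of compound. Stoichiometry taken from the intersection of two straight lines.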

[5] = target: Amyloid-beta precursor protein (Homo sapiens) (UniProt P05067); test: Inhibition of amyloid beta (1 to 42) (unknown origin) self aggregation at 12.5 uM after 24 hrs by ThT-based fluorometric method relative to control
Amyloid-beta precursor protein (Homo sapiens), sequence (P05067 whole entry): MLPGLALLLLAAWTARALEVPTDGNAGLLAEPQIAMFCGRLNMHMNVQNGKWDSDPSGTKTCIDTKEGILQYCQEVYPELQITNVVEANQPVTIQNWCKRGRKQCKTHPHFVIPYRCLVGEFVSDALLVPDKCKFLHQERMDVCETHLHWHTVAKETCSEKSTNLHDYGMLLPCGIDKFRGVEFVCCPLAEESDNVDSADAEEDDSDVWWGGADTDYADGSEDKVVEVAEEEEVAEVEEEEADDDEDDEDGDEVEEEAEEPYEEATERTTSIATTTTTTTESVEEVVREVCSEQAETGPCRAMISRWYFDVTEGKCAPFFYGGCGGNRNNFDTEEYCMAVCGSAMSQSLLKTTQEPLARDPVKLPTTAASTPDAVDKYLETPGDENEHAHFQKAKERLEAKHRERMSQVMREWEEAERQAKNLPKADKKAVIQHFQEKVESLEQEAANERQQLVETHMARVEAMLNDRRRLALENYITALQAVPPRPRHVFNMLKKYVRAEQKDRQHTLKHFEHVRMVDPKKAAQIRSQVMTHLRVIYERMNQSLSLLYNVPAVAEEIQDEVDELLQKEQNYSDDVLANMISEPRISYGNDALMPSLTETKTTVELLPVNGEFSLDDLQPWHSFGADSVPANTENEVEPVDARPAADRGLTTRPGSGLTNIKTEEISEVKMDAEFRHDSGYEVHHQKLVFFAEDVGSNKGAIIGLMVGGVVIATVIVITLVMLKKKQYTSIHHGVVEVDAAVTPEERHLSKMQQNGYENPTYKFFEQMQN
Outline: (§1)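 Aβ1-42 (25 µM final) incubated 24 h at 37 °C with or without compound (1-50 µM) in 50 mM phosphate buffer pH 7.4. Thioflavin T (5 µM in glycine-NaOH pH 8.5) then added, fluorescence read at ex 446/em 490 nm. Inhibition = (1-IFi/IFc)×100 after background subtraction. Run in triplicate.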

[6] = target: Amyloid-beta precursor protein (Homo sapiens) (UniProt P05067); test: Inhibition of amyloid beta (1 to 42) (unknown origin) self aggregation at 50 uM after 24 hrs by ThT-based fluorometric method relative to control; outline: as §1
[7] = Metal chelating activity assessed as inhibition of Cu2+ induced amyloid beta (1 to 42) aggregation at 25 uM after 24 hrs by ThT-based fluorometric method relative to control
Outline: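 Aβ1-42 (25 µM) with Cu2+ (25 µM, one equivalent) in 20 mM HEPES pH 6.6 with NaCl, incubated 24 h at 37 °C ± compound (25 µM). Then 5 µM thioflavin T in glycine-NaOH pH 8.5 was added and read at ex 446/em 490 nm. Triplicate. % inhibition relative to no-compound control.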

[8] = Metal chelating activity assessed as disaggregation of Cu2+ induced amyloid beta (1 to 42) fibrils at 25 uM treated for 24 hrs post Cu2+ treatment for 24 hrs by ThT-based fluorometric method relative to control
Outline: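 Fibrils preformed from Aβ1-42 (25 µM) plus Cu2+ (25 µM) in 20 mM HEPES pH 6.6, 150 mM NaCl, 24 h at 37 °C. Compound (25 µM) then added for another 24 h at 37 °C. Thioflavin T (5 µM, glycine-NaOH pH 8.5) fluorescence read at ex 446/em 490 nm. Triplicate.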

[9] = Cytotoxicity against human SH-SY5Y cells assessed as cell viability at 100 uM after 24 hrs by MTT assay relative to control; assay type: cell-based; details: read-out: Activity
Outline: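 SH-SY5Y cells grown in DMEM with 10% FBS at 37 °C, 5% CO2, seeded 4 × 10^4 cells/well and incubated 24 h. Compounds given at 1, 10 and 100 µM (1% DMSO final) for 24 h. MTT (5 mg/ml) added for 4 h, cells lysed overnight in DMF/SDS, absorbance read at 590 nm against control. Three independent experiments.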

PC-12 [10] = test: Neuroprotective activity against H2O2 induced cell injury in rat PC12 cells assessed as cell viability at 1 uM preincubated for 24 hrs followed by incubation with H2O2 for 2 hrs measured after 24 hrs by MTT assay (reference value: 43.9%); assay type: functional; details: read-out: Activity
Outline: (§2)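 PC12 cells in phenol-red-free DMEM with 10% FCS, plated at 10^5 cells/well. Cells preincubated 24 h with compound (1.0 or 10.0 µM; dissolved in 2% DMSO, diluted in PBS), then exposed to H2O2 100 µM for 2 h. Medium replaced; viability assessed 24 h later by MTT (4 h, 37 °C), lysis in DMF/SDS, A590.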

Mus musculus = test: Reversal of scopolamine-induced memory impairment in Kunming mouse assessed as step-down latency time at 7.33 mg/kg, po administered 60 mins prior to training trial followed by scopolamine challenge at 30 mins post dose measured 24 hrs after training trial by passive avoidance test; assay type: functional
Outline: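 Kunming mice, 18–22 g, six weeks old, either sex; 10 per group. Oral dosing 1 h before training (test compound 3.67, 7.33, 22 mg/kg; donepezil 5.0 mg/kg), scopolamine 3 mg/kg i.p. 30 min later. Training: 0.5 mA, 2 s foot shock on stepping off the block. Step-down latency measured 24 h later. Mean ± SEM.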

PC-12 [11] = test: Neuroprotective activity against H2O2 induced cell injury in rat PC12 cells assessed as increase in cell viability preincubated for 24 hrs followed by incubation with H2O2 for 2 hrs measured after 24 hrs by MTT assay; assay type: functional, cell-based; outline: as §2
[12] = Solubility of the compound in water; assay type: physicochemical; details: buffer

In the case of `CCN(CCCCNC(=O)COc1ccc(-c2cc(=O)c3c(O)c(OC)c(OC)cc3o2)cc1)Cc1ccccc1OC`, the IC50 [1] is reported as > 500 µM, the IC50 (Acetylcholinesterase) is reported as 15.9 µM and the Ratio IC50 (Rattus norvegicus) is reported as > 9800. For the same compound, the Activity [2] was 1.13 equiv, the inhibition [3] was “Active” and the Activity [4] was 0.99 molar ratio. It also gave an inhibition [5] of 43.6%, an inhibition [6] of 75.2% and an inhibition [7] of 43.4%. The Activity [8] was 66.3%, the viability at 24 h, 100 µM [9] was 82.4% and the viability at 1 µM (PC-12 [10]) was 67.6%. For the same compound, the Time (Mus musculus) was 194.3 s, the Activity (PC-12 [11]) was “Dose-dependent effect” and the solubility [12] was “Insoluble”.
